Assays:
[1] = Partition coefficient (logP); assay type: physicochemical; settings: octanol/water
Method in brief: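 Calculated with CLOGP for the undissociated acid as 1-octanol/water partition coefficient; cis and trans isomers not distinguished.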

Mus musculus [2] = test: Brain concentration after 15 min of administration; assay type: functional
Method in brief: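 Mice (n = 5, or 4 where footnoted) were given an ED50 dose and killed at 15 min. Whole brains were homogenized in 0.32 M sucrose and stored at -78 °C. Sodium octanoate served as internal standard; samples were acidified with HCl and extracted into EtOAc. Acids were quantified as tert-butyldimethylsilyl esters by GC-MS (EI 70 eV, SIM at M+ − 57). Each sample ran in triplicate; values are mean ± SD.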

Mus musculus [3] = test: Anticonvulsant activity against mice after intraperitoneal administration; assay type: functional; settings: ip
Method in brief: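 Mice, 6 weeks old, eight per dose, received five ip doses of the sodium salt (4 mL/kg). Pentylenetetrazole (85 mg/kg, 10 mL/kg) was given sc at 10 min and animals were watched for 30 min. Unprotected meant a 5 s clonus with loss of balance. ED50 was read from percentage protection vs log(dose). Sedation was scored from activity and muscle tone during handling.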

| logP [1] | Compound | C (Mus musculus [2]) | ED50 (Mus musculus [3]) |
| --- | --- | --- | --- |
| 1.72 | O=C(O)C=C1CCCC1 | 450 nM/g | 2.3 mmol/kg |
| 2.28 | O=C(O)C=C1CCCCC1 | 320 nM/g | 1.4 mmol/kg |
| 2.22 | C/C=C/C(=C\CC)C(=O)O | 680 nM/g | 1.4 mmol/kg |
| 2.72 | CCCC(CCC)C(=O)O [VALPROIC ACID] | 620 nM/g | 0.83 mmol/kg |
| 1.22 | CC/C=C\C(=O)O | 4460 nM/g | 7 mmol/kg |
| 2.84 | O=C(O)C=C1CCCCCC1 | 159 nM/g | 0.96 mmol/kg |
| 1.09 | CC(C)=CC(=O)O | 2710 nM/g | 5.2 mmol/kg |
| 3.4 | O=C(O)C=C1CCCCCCC1 | 94 nM/g | 0.73 mmol/kg |
| 1.22 | CC/C=C/C(=O)O | 2220 nM/g | 6 mmol/kg |
| 1.53 | CC/C=C(\C)C(=O)O | 1520 nM/g | 4.4 mmol/kg |
| 1.66 | O=C(O)C1=CCCCC1 | 1210 nM/g | 2.2 mmol/kg |
| 2.22 | C/C=C\C(=C/CC)C(=O)O | 350 nM/g | 0.78 mmol/kg |
| 1.1 | O=C(O)C1=CCCC1 | 500 nM/g | 4.7 mmol/kg |
| 3.11 | CC/C=C(\CCCC)C(=O)O | 140 nM/g | 0.87 mmol/kg |
| 2.59 | CC/C=C(\CCC)C(=O)O | 260 nM/g | 0.84 mmol/kg |
| 2.06 | CC/C=C(\CC)C(=O)O | 660 nM/g | 1.6 mmol/kg |
| 1.42 | O=C(O)C1=CC2CCC1C2 (stereo unspecified) | 2150 nM/g | 2.9 mmol/kg |

Source: ChEMBL document CHEMBL1128528, “Structure-activity relationships of unsaturated analogues of valproic acid” (J Med Chem, 1995)
